Data published in ChEMBL document CHEMBL3098117, “Identification and optimization of an aminoalcohol-carbazole series with antimalarial properties” (ACS Med Chem Lett, 2013).
Each block holds one compound with its values, some of them ahead of it. Calls of active or inactive are those of the source. No cut-off for these calls is given here.

Assays:
Cytochrome P450 1A2 = biological target: T1, Cytochrome P450 1A2 (Homo sapiens, UniProt P05177); experiment: Inhibition of human recombinant CYP1A2 expressed in baculovirus-infected insect cells preincubated for 15 mins followed by substrate addition measured after 30 mins by luminescence assay; type: ADME; conditions: recombinant enzyme, 0.5 h
T1 sequence (P05177 whole entry): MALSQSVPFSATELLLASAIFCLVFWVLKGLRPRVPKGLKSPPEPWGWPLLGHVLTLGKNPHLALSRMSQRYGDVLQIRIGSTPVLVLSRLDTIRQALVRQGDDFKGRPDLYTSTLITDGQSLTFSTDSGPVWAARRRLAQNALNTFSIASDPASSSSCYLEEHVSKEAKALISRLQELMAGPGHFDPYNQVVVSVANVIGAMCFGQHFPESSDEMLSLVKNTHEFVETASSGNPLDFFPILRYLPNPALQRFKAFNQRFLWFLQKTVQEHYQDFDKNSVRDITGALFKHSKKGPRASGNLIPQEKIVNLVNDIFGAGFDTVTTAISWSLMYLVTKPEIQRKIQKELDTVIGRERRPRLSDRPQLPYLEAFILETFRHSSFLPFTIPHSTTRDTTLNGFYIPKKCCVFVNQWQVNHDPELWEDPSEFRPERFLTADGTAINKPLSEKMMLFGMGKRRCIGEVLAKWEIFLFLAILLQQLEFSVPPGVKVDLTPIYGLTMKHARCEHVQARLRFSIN

Cytochrome P450 3A4 = Cytochrome P450 3A4 (Homo sapiens, UniProt P08684); experiment: Inhibition of human recombinant CYP3A4 expressed in baculovirus-infected insect cells preincubated for 15 mins followed by substrate addition measured after 30 mins by luminescence assay; type: ADME; conditions: recombinant enzyme, 0.5 h
[1] = biological target: Voltage-gated inwardly rectifying potassium channel KCNH2 (Homo sapiens, UniProt Q12809); experiment: Inhibition of human ERG expressed in CHO cells; type: cell-based
Cytochrome P450 2C19 = Cytochrome P450 2C19 (Homo sapiens, UniProt P33261); experiment: Inhibition of human recombinant CYP2C19 expressed in baculovirus-infected insect cells preincubated for 15 mins followed by substrate addition measured after 30 mins by luminescence assay; type: ADME; conditions: recombinant enzyme, 0.5 h
Cytochrome P450 2B6 = biological target: T2, Cytochrome P450 2B6 (Homo sapiens, UniProt P20813); experiment: Inhibition of human recombinant CYP2B6 expressed in baculovirus-infected insect cells preincubated for 15 mins followed by substrate addition measured after 30 mins by luminescence assay; type: ADME; conditions: recombinant enzyme, 0.5 h
T2 sequence (P20813 whole entry): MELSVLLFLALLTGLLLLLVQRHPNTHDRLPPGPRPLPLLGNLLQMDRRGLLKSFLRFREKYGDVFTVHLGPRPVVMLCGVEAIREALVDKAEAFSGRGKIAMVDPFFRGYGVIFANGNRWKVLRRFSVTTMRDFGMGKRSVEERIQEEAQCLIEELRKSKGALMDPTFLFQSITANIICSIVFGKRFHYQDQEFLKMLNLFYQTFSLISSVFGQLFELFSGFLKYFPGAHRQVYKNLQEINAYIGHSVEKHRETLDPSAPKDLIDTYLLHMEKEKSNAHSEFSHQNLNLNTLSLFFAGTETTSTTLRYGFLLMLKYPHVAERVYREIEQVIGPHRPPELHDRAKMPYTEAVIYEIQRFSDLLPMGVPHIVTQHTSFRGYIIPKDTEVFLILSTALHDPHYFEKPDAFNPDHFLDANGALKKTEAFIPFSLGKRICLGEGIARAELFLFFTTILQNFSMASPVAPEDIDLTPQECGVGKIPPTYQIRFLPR

Cytochrome P450 2C8 = biological target: T3, Cytochrome P450 2C8 (Homo sapiens, UniProt P10632); experiment: Inhibition of human recombinant CYP2C8 expressed in baculovirus-infected insect cells preincubated for 15 mins followed by substrate addition measured after 30 mins by luminescence assay; type: ADME; conditions: recombinant enzyme, 0.5 h
T3 sequence (P10632 whole entry): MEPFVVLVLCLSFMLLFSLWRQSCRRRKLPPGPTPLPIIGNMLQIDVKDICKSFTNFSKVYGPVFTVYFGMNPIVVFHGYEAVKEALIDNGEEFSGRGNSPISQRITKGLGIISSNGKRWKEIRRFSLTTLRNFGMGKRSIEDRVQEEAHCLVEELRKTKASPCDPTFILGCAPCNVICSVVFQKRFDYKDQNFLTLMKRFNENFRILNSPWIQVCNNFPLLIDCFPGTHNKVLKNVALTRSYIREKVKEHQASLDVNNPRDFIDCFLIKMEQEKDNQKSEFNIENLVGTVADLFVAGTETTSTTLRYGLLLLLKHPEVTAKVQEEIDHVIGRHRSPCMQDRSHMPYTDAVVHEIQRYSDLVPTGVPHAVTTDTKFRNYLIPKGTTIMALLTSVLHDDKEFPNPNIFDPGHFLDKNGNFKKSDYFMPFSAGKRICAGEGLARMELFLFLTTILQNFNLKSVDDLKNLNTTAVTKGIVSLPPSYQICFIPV

Plasmodium falciparum [2] = experiment: Antimalarial activity against Plasmodium falciparum K1 infected in human RBC after 72 hrs by hypoxanthine incorporation assay in presence of serum albumin; type: functional, organism-based; conditions: for IC50: K1, 72 h
How it was run: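 Mixture of drug, human red blood cells and P. falciparum incubated 3 days (72 h) with serum albumin present; growth read as hypoxanthine incorporation.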

Cytochrome P450 2D6 = Cytochrome P450 2D6 (Homo sapiens, UniProt P10635); experiment: Inhibition of human recombinant CYP2D6 expressed in baculovirus-infected insect cells preincubated for 15 mins followed by substrate addition measured after 30 mins by luminescence assay; type: ADME; conditions: recombinant enzyme, 0.5 h
Cytochrome P450 2C9 = Cytochrome P450 2C9 (Homo sapiens, UniProt P11712); experiment: Inhibition of human recombinant CYP2C9 expressed in baculovirus-infected insect cells preincubated for 15 mins followed by substrate addition measured after 30 mins by luminescence assay; type: ADME; conditions: recombinant enzyme, 0.5 h
[3] = Volume of distribution at steady state in NMRI mouse at 1 mg/kg, iv by LC-MS/MS analysis; type: ADME, organism-based; design: dose 1 mg/kg, route intravenous; conditions: in vivo, read-out: Vdss
Plasmodium berghei [4] = experiment: Antimalarial activity against Plasmodium berghei ANKA expressing GFP infected in po dosed NMRI mouse assessed as reduction in parasitemia administered qd for 4 days measured at 24 hrs after last dose; type: functional
How it was run: (§1)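 P. berghei-infected mice dosed orally once daily on days 0–3, first dose 4 h postinfection, at 3, 10, 30 and 100 mg/kg/day. Red blood cell parasitemia and plasma exposure measured on day 4, 24 h after last dose; ED50 derived from dose-response; survival then monitored for 26 further days as mean survival days.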

Plasmodium falciparum [5] = experiment: Antimalarial activity against chloroquine, pyrimethamine, sulfadoxine, quinine and mefloquine-sensitive Plasmodium falciparum D6; type: functional, organism-based
Plasmodium falciparum [6] = experiment: Antimalarial activity against chloroquine, pyrimethamine, quinine-resistant Plasmodium falciparum V1S; type: functional; conditions: VS/1
Plasmodium berghei [7] = experiment: Antimalarial activity against Plasmodium berghei ANKA expressing GFP infected in NMRI mouse assessed as mean survival days at 100 mg/kg/day, po qd for 4 days measured at 24 hrs after last dose; type: functional
How it was run: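 P. berghei-infected mice dosed orally once daily on days 0–3, starting 4 h postinfection, in groups of 3, 10, 30 and 100 mg/kg/day. Red blood cell parasitemia and plasma exposure measured on day 4, 24 h after the last dose. Mean survival days then monitored over 26 further days.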

Plasmodium falciparum [8] = experiment: Antimalarial activity against chloroquine, pyrimethamine, sulfadoxine and quinine-resistant Plasmodium falciparum W2; type: functional, organism-based
[9] = AUC in NMRI mouse at 1 mg/kg, iv and 5 mg/kg, po by LC-MS/MS analysis; type: ADME, organism-based; conditions: plasma
Plasmodium falciparum [10] = experiment: Antimalarial activity against chloroquine, pyrimethamine, cycloguanil-resistant Plasmodium falciparum 7G8; type: functional, organism-based
Plasmodium falciparum [11] = experiment: Antimalarial activity against chloroquine and pyrimethamine-resistant Plasmodium falciparum K1; type: functional, organism-based
How it was run: (§2)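 P. falciparum cultured with test drug in human red blood cells for 3 days. Growth read out as hypoxanthine incorporation.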

Plasmodium berghei [12] = experiment: Antimalarial activity against Plasmodium berghei ANKA expressing GFP infected in NMRI mouse assessed as reduction in parasitemia at 100 mg/kg/day, po qd for 4 days measured at 24 hrs after last dose relative to control; type: functional; design: scale not given: the % may be the effect or the level left; how it was run: as §1
Plasmodium falciparum [13] = experiment: Antimalarial activity against drug-sensitive Plasmodium falciparum NF54; type: functional, organism-based
Plasmodium falciparum [14] = experiment: Antimalarial activity against mefloquine-resistant Plasmodium falciparum TM91C235; type: functional, organism-based
[15] = Terminal half life in NMRI mouse at 5 mg/kg, po by LC-MS/MS analysis; type: ADME, organism-based; design: dose 5 mg/kg, route oral; conditions: in vivo, read-out: beta t1/2 (converted)
[16] = Cmax in NMRI mouse at 1 mg/kg, iv and 5 mg/kg, po by LC-MS/MS analysis; type: ADME, organism-based; conditions: in vivo
[17] = Oral bioavailability in NMRI mouse at 5 mg/kg by LC-MS/MS analysis; type: ADME, organism-based; conditions: in vivo
Plasmodium falciparum [18] = experiment: Antimalarial activity against chloroquine-resistant Plasmodium falciparum K1 infected in human RBC; type: functional, organism-based; how it was run: as §2

Sequence of Cytochrome P450 3A4 (P08684 whole entry): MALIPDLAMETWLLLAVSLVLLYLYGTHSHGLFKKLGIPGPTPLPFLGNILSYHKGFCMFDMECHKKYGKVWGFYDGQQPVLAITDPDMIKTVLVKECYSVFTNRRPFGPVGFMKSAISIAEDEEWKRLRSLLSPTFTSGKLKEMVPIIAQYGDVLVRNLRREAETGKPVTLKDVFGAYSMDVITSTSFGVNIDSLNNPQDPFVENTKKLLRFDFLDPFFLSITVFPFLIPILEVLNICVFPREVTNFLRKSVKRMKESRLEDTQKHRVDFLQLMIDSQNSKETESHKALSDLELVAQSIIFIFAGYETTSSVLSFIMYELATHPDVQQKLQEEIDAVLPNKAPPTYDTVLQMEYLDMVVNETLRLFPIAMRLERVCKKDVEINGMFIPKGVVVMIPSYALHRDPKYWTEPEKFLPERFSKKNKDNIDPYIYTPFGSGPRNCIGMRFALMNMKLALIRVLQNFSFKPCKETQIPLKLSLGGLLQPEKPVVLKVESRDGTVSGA
Sequence of Cytochrome P450 2D6 (P10635 whole entry): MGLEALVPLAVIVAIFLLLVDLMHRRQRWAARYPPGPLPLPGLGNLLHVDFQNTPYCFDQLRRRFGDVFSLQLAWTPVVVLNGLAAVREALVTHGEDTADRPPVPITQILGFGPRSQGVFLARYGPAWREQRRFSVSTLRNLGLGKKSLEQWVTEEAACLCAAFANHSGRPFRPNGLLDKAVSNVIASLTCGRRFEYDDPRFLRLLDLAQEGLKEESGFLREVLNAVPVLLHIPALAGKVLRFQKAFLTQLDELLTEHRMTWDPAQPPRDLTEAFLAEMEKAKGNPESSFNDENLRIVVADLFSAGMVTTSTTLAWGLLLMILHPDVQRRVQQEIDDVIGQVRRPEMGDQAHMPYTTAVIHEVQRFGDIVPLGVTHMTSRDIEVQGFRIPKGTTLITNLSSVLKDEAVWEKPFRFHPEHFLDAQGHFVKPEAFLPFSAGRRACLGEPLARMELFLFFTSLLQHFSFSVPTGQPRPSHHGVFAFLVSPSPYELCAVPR
Sequence of Voltage-gated inwardly rectifying potassium channel KCNH2 (Q12809 whole entry): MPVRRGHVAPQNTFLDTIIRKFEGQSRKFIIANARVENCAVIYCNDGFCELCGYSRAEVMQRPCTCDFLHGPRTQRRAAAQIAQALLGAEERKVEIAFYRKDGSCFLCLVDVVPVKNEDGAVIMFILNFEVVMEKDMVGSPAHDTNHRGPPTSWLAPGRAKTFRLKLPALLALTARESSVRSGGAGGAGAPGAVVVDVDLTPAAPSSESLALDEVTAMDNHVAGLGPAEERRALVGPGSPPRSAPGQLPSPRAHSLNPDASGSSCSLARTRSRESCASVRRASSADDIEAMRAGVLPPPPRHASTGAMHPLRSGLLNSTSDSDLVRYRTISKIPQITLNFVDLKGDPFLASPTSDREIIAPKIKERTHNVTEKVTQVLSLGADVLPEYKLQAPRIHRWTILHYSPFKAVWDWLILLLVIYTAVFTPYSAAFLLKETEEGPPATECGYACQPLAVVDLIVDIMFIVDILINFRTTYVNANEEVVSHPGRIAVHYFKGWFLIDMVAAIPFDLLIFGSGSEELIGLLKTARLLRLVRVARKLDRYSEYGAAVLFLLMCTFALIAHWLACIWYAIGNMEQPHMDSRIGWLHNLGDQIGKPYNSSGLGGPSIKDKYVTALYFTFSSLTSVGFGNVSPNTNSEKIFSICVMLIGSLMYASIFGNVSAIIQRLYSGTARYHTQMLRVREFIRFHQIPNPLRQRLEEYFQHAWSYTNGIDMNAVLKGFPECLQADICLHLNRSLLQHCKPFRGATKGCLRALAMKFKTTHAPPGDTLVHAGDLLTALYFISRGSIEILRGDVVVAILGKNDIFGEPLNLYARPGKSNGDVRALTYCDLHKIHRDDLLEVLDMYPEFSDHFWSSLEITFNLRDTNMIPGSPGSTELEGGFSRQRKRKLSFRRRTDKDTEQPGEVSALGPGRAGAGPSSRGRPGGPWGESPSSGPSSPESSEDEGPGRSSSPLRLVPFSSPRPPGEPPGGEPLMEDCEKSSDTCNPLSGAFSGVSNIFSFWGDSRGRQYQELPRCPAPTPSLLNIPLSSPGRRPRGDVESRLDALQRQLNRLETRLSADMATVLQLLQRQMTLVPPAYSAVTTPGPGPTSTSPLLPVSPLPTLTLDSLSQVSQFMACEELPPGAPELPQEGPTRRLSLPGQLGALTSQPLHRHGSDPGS
Sequence of Cytochrome P450 2C19 (P33261 whole entry): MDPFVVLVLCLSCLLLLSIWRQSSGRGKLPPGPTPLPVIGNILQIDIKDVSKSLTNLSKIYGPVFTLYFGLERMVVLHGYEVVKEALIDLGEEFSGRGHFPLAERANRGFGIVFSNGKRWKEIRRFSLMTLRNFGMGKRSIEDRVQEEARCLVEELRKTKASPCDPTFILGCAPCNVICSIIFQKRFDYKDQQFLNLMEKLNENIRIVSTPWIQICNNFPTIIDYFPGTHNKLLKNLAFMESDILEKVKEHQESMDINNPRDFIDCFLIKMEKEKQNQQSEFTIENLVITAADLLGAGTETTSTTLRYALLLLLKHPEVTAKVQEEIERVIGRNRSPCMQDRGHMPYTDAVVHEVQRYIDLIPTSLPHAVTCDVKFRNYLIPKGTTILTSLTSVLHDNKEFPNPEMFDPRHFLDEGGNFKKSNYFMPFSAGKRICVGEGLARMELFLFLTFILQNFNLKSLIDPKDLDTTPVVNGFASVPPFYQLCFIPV
Sequence of Cytochrome P450 2C9 (P11712 whole entry): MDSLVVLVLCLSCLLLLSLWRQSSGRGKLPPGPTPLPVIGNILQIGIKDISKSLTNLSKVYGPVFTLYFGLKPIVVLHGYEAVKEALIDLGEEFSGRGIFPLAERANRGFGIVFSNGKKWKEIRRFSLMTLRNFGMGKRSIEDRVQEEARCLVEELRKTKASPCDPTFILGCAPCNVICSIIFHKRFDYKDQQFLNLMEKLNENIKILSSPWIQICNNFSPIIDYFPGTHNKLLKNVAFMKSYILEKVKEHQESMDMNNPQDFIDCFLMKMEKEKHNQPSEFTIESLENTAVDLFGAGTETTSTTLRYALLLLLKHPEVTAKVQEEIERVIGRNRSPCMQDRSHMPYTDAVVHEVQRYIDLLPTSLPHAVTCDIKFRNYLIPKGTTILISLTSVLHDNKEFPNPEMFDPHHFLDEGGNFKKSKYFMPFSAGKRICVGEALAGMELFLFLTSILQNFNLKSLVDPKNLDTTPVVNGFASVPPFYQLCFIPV

SMILES: O[C@H](CNC1CCCCC1)Cn1c2ccc(Br)cc2c2cc(Br)ccc21
inhibition (INH) (Cytochrome P450 1A2): Active | inhibition (INH) (Cytochrome P450 3A4): Active | inhibition (INH) [1]: Active | inhibition (INH) (Cytochrome P450 2C19): Active | inhibition (INH) (Cytochrome P450 2B6): Active | inhibition (INH) (Cytochrome P450 2C8): Active | Activity (Plasmodium falciparum [2]): Active | inhibition (INH) (Cytochrome P450 2D6): Active | inhibition (INH) (Cytochrome P450 2C9): Active

SMILES: OC(CN1CCN(CC2CCCCC2)CC1)Cn1c2ccc(Cl)cc2c2cc(Cl)ccc21 (stereo not given)
Vd [3]: 15 L/kg | Activity (Plasmodium berghei [4]): Dose dependent effect | ED50 (Plasmodium berghei [4]): 34.5 mg/kg/day | Activity (Plasmodium falciparum [5]): Active | Activity (Plasmodium falciparum [6]): Active | Activity (Plasmodium berghei [7]): Active | Activity (Plasmodium falciparum [8]): Active | AUC [9]: 1580 ng·h/mL | Activity (Plasmodium falciparum [10]): Active | Activity (Plasmodium falciparum [11]): Active | Activity (Plasmodium berghei [12]): 99.93% | IC50 (Plasmodium falciparum [2]): 16 nM | Activity (Plasmodium falciparum [13]): Active | Activity (Plasmodium falciparum [14]): Active | half-life [15]: 8 h | Cmax [16]: 135 ng/mL | bioavailability [17]: 50%

SMILES: FC(CN1CCN(CC2CCCCC2)CC1)Cn1c2ccc(Br)cc2c2cc(Br)ccc21 (stereo not given)
IC50 (Plasmodium falciparum [2]): 106 nM

SMILES: C[C@@H]1CC[C@H]2[C@@H](C)C(=O)O[C@@H]3O[C@@]4(C)CC[C@@H]1[C@]32OO4 [ARTEMISININ]
IC50 (Plasmodium falciparum [18]): 5.4 nM

SMILES: CC12CCC(CN(CC(O)Cn3c4ccc(Cl)cc4c4cc(Cl)ccc43)C1)C2(C)C (stereo not given)
IC50 (Plasmodium falciparum [18]): 57 nM

SMILES: O[C@@H](CNC1CCCCC1)Cn1c2ccc(Br)cc2c2cc(Br)ccc21
inhibition (INH) (Cytochrome P450 1A2): Active | inhibition (INH) (Cytochrome P450 3A4): Active | inhibition (INH) [1]: Active | inhibition (INH) (Cytochrome P450 2C19): Active | inhibition (INH) (Cytochrome P450 2B6): Active | inhibition (INH) (Cytochrome P450 2C8): Active | Activity (Plasmodium falciparum [2]): Active | inhibition (INH) (Cytochrome P450 2D6): Active | inhibition (INH) (Cytochrome P450 2C9): Active

SMILES: Clc1ccc2c(c1)c1cc(Cl)ccc1n2CCCN1CCN(CC2CCCCC2)CC1
IC50 (Plasmodium falciparum [2]): 707 nM

Now from value to compound:

IC50 (Plasmodium falciparum [2]): 27 nM
SMILES: OC(CN1CCN(Cc2ccccc2)CC1)Cn1c2ccc(Br)cc2c2cc(Br)ccc21 (stereo not given)

IC50 (Plasmodium falciparum [2]): 344 nM
SMILES: O=C1CN(Cc2ccccc2)CCN1CC(O)Cn1c2ccc(Cl)cc2c2cc(Cl)ccc21 (stereo not given)

IC50 (Plasmodium falciparum [2]): 275 nM
SMILES: OC(CN1CCN(Cc2ccccc2)CC1)Cn1c2ccccc2c2ccccc21 (stereo not given)

IC50 (Plasmodium falciparum [2]): 3310 nM
SMILES: COC(CN1CCN(Cc2ccccc2)CC1)Cn1c2ccccc2c2ccccc21 (stereo not given)

IC50 (Plasmodium falciparum [2]): 165 nM
SMILES: OC(CN1CCN(Cc2ccccc2)CC1)Cn1c2ccccc2c2cc(Cl)ccc21 (stereo not given)

IC50 (Plasmodium falciparum [2]): 448 nM
SMILES: O=C(CN1CCN(CC2CCCCC2)CC1)Cn1c2ccc(Cl)cc2c2cc(Cl)ccc21
